Compounds with a hit are over-represented: about 3.8% of the library has one in this group of screens.
KCNK9 block: inhibitors of human KCNK9 two-pore domain potassium channel; Q9NPC2; HEK293 KCNK9, FluxOR thallium flux fluorescence; active compounds read low; B-score at 10 µM; hit rate 1.2% among 310,000;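 active = ratio B-score over 3 SD below the library mean, with starting fluorescence within 5 SD of its mean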;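 also: negative B-score means less thallium flux so channel inhibition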
Kir21 block: inhibitors of mouse Kir2.1 inward-rectifier potassium channel; P35561; hit rate 0.85% among 310,000; B-score at 10 µM; HEK293-Kir2.1, FluxOR thallium flux fluorescence; active compounds read low;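 active = fluorescence ratio B-score at or below minus 3 SD of library scores, with starting-brightness B-score within 2 SD, cut at about -4.2 in these data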;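 also: channel flux triggered by added potassium and thallium sulfate stimulus; B-score of peak minus minimum fluorescence over baseline after thallium stimulus; more negative B-score means stronger Kir2.1 block with less thallium influx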
Target sequence (P35561 whole entry, looked up): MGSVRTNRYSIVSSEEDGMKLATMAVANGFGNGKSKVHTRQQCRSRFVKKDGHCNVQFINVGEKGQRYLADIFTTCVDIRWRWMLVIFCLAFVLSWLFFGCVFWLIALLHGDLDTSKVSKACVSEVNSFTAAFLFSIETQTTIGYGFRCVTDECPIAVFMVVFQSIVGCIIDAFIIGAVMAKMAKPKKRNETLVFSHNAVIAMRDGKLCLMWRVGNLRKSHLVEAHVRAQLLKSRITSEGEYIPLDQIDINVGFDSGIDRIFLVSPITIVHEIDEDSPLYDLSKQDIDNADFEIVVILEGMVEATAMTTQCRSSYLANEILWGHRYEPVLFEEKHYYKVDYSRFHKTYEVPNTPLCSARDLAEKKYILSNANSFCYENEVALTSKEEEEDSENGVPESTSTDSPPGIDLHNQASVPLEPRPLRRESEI
KCNQ1 inh: human KCNQ1 channel inhibition | P51787 | CHO-K1 KCNQ1, FluxOR thallium flux fluorescence; active compounds read high | B-score at 10 µM | hit rate 1.3% among 310,000 | AID 2642;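 active = compounds whose thallium flux B-score, printed positive for inhibition, exceeds three library SD while starting fluorescence stays within three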;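 also: channel opened by potassium depolarization with thallium stimulus after 20 min compound exposure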
hERG rescue: shields human hERG channel from block by proarrhythmic agents | Q12809 | CHO-hERG, FluxOR thallium flux, dofetilide IC70 present | activation (rescue from dofetilide block), less the hit threshold, % at 10 µM | hit rate 0.51% among 310,000 | AID 1511;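 active = activation above the mean of controls blocked by dofetilide plus 5 SD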;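 also: thallium influx through hERG after potassium depolarization seen as dye fluorescence rise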
KCNK3 block: human KCNK3 channel inhibition, primary screen; O14649; CHO-KCNK3 thallium flux, FluxOR fluorescence; active compounds read low; B-score at 10 µM; hit rate 0.84% among 340,000; AID 602410;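 active = B-score under library mean minus 4 SD, starting fluorescence ratio at most library mean plus 5 SD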;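 also: more negative B-score means stronger inhibition of thallium flux through KCNK3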
KCNQ1 pot: potentiators or activators of human KCNQ1 potassium channel | P51787 | CHO-K1 KCNQ1, thallium flux FluxOR fluorescence; active compounds read high | B-score at 10 µM | hit rate 0.35% among 310,000 | AID 2648;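 active = fluorescence ratio B-score, a plate-corrected score, at least three library SD, with initial intensity B-score within 5 SD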
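Schedule – 37 °C overnight plating, 90-min dark dye load, 20-min compound pretreatment · System – stable KCNQ1 CHO-K1 line · Probe or stimulus – thallium- and potassium-containing depolarizing buffer · Measured by – kinetic FluxOR fluorescence, 10 s baseline plus 110 s post-stimulus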
KCNK3 inh conf: human KCNK3 channel inhibition, confirmation assay. shares compounds with KCNK3 block. CHO-KCNK3 thallium flux, FluxOR fluorescence; 0% buffer, 100% carvedilol maximal block. ratio percent of control, % at 10 µM. hit rate 99% among 2,400;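 active = ratio percent of control, averaged over triplicates, above buffer control mean plus 5 SD, cut at about 64% in these data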;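 also: ratio is the fluorescence rise from min to max over baseline after thallium stimulus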
KCNK3 uninduced: counter-screen for KCNK3 inhibitors: effect in non-induced cells; non-induced KCNK3 parental cells, FluxOR thallium flux; active compounds read low; AID 651747; thallium flux ratio (lower = more inhibition) at 10 µM; hit rate 40% among 2,400; shares compounds with KCNK3 block;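 active = thallium flux ratio, averaged over three wells, more than 5 SD below the buffer control mean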;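 also: host cells are CHO cells without KCNK3 induction; ratio is peak minus trough fluorescence over baseline then normalized to buffer controls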
Active calls of the source: *.

For Cn1c(SCc2ccc(Br)cc2)nc2ccccc2c1=O the results were KCNK9 block inactive, Kir21 block -0.26, KCNQ1 inh inactive, hERG rescue -3, KCNK3 block -9.5*, KCNQ1 pot inactive, KCNK3 inh conf 123* and KCNK3 uninduced 0.13*.
For COc1ccc(C2C(C(=O)c3ccco3)=C(O)C(=O)N2Cc2cccnc2)cc1OC (configuration not stated) the results were KCNK9 block inactive, Kir21 block 0.85, KCNQ1 inh inactive, hERG rescue 0, KCNK3 block -9.3*, KCNQ1 pot inactive, KCNK3 inh conf 64* and KCNK3 uninduced inactive.
`S=C(c1ccc(-c2cc(Cl)ccc2Cl)o1)N1CCOCC1` gave KCNK9 block inactive, Kir21 block 0.7, KCNQ1 inh inactive, hERG rescue -9, KCNK3 block -8.9*, KCNQ1 pot inactive, KCNK3 inh conf 126* and KCNK3 uninduced 0.14*.
CCOC(=O)Cc1csc(NC(=O)/C=C/c2ccco2)n1 was read as KCNK9 block inactive, Kir21 block 0.01, KCNQ1 inh inactive, hERG rescue -13, KCNK3 block inactive and KCNQ1 pot inactive.
`CCC(C)N(C(=O)Cn1nnc2ccccc21)C(C(=O)NCc1ccco1)c1cccc(OC)c1` (configuration not stated) gave KCNK9 block inactive, Kir21 block -0.11, KCNQ1 inh inactive, hERG rescue -8, KCNK3 block inactive and KCNQ1 pot inactive.
O=C(CNC(=O)c1ccccc1)OCc1nnc(-c2ccccc2)o1 was read as KCNK9 block inactive, Kir21 block -0.23, KCNQ1 inh inactive, hERG rescue -15, KCNK3 block inactive and KCNQ1 pot inactive.
Screening O=C1c2ccccc2C(=O)N1Cc1ccco1 returned KCNK9 block inactive, Kir21 block -0.3, KCNQ1 inh inactive, hERG rescue -7, KCNK3 block inactive and KCNQ1 pot inactive.
For CCn1c2c(c3cc(Br)ccc31)CCC/C2=N\O the results were KCNK9 block inactive, Kir21 block -0.51, KCNQ1 inh inactive, hERG rescue -4, KCNK3 block inactive and KCNQ1 pot inactive.
C#CCOCCOCCOCCNc1nc(N2CCN(C(=O)[C@H]([C@@H](C)CC)n3cc([C@@H](N)Cc4ccc(O)cc4)nn3)CC2)nc(N2CCN(C(=O)[C@H](CCCCN)n3cc([C@@H](N)C(C)CC)nn3)CC2)n1 (some centres not stated) was read as KCNK9 block inactive, Kir21 block -0.3, KCNQ1 inh inactive, hERG rescue -2, KCNK3 block inactive and KCNQ1 pot inactive.
Screening CCOC(=O)CC(NC(=O)c1cc2cc(Br)ccc2oc1=O)c1cccc([N+](=O)[O-])c1 (configuration not stated) returned KCNK9 block inactive, Kir21 block 0.08, KCNQ1 inh inactive, hERG rescue -5, KCNK3 block inactive and KCNQ1 pot inactive.
Screening COc1ccc(OCCC(=O)OCC(=O)NC(=O)NC2CCCCC2)cc1 returned KCNK9 block inactive, Kir21 block -0.15, KCNQ1 inh inactive, hERG rescue -11, KCNK3 block inactive and KCNQ1 pot inactive.
O=C(CSc1ccc(Cl)cc1)N1CCN(c2c(Cl)cccc2[N+](=O)[O-])CC1 was read as KCNK9 block inactive, Kir21 block 0.18, KCNQ1 inh inactive, hERG rescue -9, KCNK3 block -9.9*, KCNQ1 pot inactive, KCNK3 inh conf 117* and KCNK3 uninduced 0.14*.
COCCn1c(-c2ccc(Cl)cc2)cnc1SCC(=O)NCCc1ccc(OC)c(OC)c1 was read as KCNK9 block inactive, Kir21 block -0.49, KCNQ1 inh inactive, hERG rescue -4, KCNK3 block inactive and KCNQ1 pot inactive.
`S=C(NCc1ccco1)N1CCN(C(c2ccccc2)c2ccccc2)CC1` gave KCNK9 block -7.8*, Kir21 block 1.5, KCNQ1 inh inactive, hERG rescue -4, KCNK3 block -12*, KCNQ1 pot inactive, KCNK3 inh conf 135* and KCNK3 uninduced 0.15*.
For Cc1ccc(NC(=O)c2ccc3nc(N4CCOCC4)sc3c2)c(Cl)c1 the results were KCNK9 block inactive, Kir21 block -3.5, KCNQ1 inh inactive, hERG rescue -9, KCNK3 block inactive and KCNQ1 pot inactive.
O=C(CCN1c2ccccc2Sc2ccccc21)OCc1nnc(-c2ccccc2)o1 was read as KCNK9 block inactive, Kir21 block -1.4, KCNQ1 inh inactive, hERG rescue -6, KCNK3 block -9.5*, KCNQ1 pot inactive, KCNK3 inh conf 73* and KCNK3 uninduced inactive.
`Cc1noc(C)c1COc1cccc(C(=O)OCCOc2ccc(F)cc2)c1` gave KCNK9 block inactive, Kir21 block 0.59, KCNQ1 inh inactive, hERG rescue -8, KCNK3 block -14*, KCNQ1 pot inactive, KCNK3 inh conf 116* and KCNK3 uninduced inactive.
Screening COc1ccc2ccccc2c1CN1CCN(C(=O)c2ccco2)CC1 returned KCNK9 block inactive, Kir21 block -0.05, KCNQ1 inh inactive, hERG rescue -1, KCNK3 block -11*, KCNQ1 pot inactive, KCNK3 inh conf 90* and KCNK3 uninduced inactive.
Screening CCc1noc(C)c1C(=O)NNC(=O)c1nn(CC)c(=O)c2ccccc12 returned KCNK9 block inactive, Kir21 block -1.5, KCNQ1 inh inactive, hERG rescue -9, KCNK3 block inactive and KCNQ1 pot inactive.
For Cc1nc(C)n(CC(O)COc2ccc3ccccc3c2)n1 (configuration not stated) the results were KCNK9 block inactive, Kir21 block 0.67, KCNQ1 inh inactive, hERG rescue -15, KCNK3 block inactive and KCNQ1 pot inactive.
For Cc1nn(CC(=O)NCCCN2CCN(Cc3ccccc3)CC2)c(=O)c2cc(-c3ccccc3)nn12 the results were KCNK9 block inactive, Kir21 block 0.94, KCNQ1 inh inactive, hERG rescue -19, KCNK3 block inactive and KCNQ1 pot inactive.
Screening O=C(N/N=C/c1c[nH]c2ccccc12)c1ccn(Cc2ccc(Cl)cc2Cl)n1 returned KCNK9 block inactive, Kir21 block -0.37, KCNQ1 inh inactive, hERG rescue -6, KCNK3 block -9.3*, KCNQ1 pot inactive, KCNK3 inh conf 106* and KCNK3 uninduced 0.15*.
For CC(=O)Nc1ccc(Oc2cc(C#N)c(C#N)cc2N2CCCCCC2)cc1 the results were KCNK3 block -13*, KCNK3 inh conf 120* and KCNK3 uninduced inactive.
`CC(C)(C)c1ccc(C(=O)NCCC(=O)N2CCCC2)cc1` gave KCNK9 block inactive, Kir21 block 1.7, KCNQ1 inh inactive, hERG rescue -10, KCNK3 block inactive and KCNQ1 pot inactive.

Screens from PubChem BioAssay.
